{
  "source": "ChEMBL document CHEMBL3425429",
  "key": {"[1]": {"test_system": "MDA-MB-231", "test": "Induction of apoptosis in human MDA-MB-231 cells assessed as early apoptotic cells at 0.03 uM after 24 hrs by annexin V-FITC/propidium iodide staining-based flow cytometric analysis (reference value: 1.58%)", "assay_type": "functional"}, "[2]": {"target": "NUAK family SNF1-like kinase 1 (Homo sapiens, UniProt O60285)", "sequence (O60285 whole entry)": "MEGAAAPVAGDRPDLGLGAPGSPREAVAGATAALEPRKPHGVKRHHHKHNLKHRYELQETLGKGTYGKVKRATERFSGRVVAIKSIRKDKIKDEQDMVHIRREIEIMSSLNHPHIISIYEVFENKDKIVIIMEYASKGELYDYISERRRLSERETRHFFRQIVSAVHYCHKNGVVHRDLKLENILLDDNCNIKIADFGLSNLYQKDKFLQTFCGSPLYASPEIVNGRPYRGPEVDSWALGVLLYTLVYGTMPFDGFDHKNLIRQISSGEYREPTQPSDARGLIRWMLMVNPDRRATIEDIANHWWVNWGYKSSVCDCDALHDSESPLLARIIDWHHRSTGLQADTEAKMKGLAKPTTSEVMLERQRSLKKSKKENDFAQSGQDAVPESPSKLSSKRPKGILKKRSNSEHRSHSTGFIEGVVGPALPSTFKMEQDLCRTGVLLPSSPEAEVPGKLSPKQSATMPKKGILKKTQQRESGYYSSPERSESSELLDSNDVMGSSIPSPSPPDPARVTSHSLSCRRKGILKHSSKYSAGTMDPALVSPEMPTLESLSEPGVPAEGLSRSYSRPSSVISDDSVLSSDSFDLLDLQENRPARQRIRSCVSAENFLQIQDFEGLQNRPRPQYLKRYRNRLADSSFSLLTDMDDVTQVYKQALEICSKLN", "test": "Inhibition of human Ark5", "outline": "(§1)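 Recombinant human protein kinases screened through the Eurofins KinaseProfiler service. IC50 values are means of two independent experiments.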"}, "[3]": {"test_system": "MDA-MB-231", "test": "Antimigratory activity against human MDA-MB-231 cells at >0.03 uM after 20 hrs by wound healing assay", "assay_type": "functional, cell-based", "outline": "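MDA-MB-231 monolayers grown to confluence, scratched with a sterile pipet tip, rinsed with saline, then kept in DMEM containing vehicle or compound; wound images taken after 20 h and analysed.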"}, "[4]": {"test_system": "MDA-MB-231", "test": "Induction of apoptosis in human MDA-MB-231 cells assessed as viable cells at 0.03 uM after 48 hrs by annexin V-FITC/propidium iodide staining-based flow cytometric analysis (reference value: 94.4%)", "assay_type": "functional", "details": "MDA-MB-231, 48 h, read-out: Activity", "outline": "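MDA-MB-231 cells (ATCC; medium with 10% FBS, 37 °C, 5% CO2) plated at 2 × 10^5 per six-well well and treated with a range of concentrations for 24 and 48 h at 37 °C. Cells harvested, washed with ice-cold PBS, stained with annexin V-FITC apoptosis detection kit and analysed by flow cytometry.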"}, "[5]": {"test_system": "Mus musculus", "test": "In vivo inhibition of Src phosphorylation in tumor of SCID mouse xenografted with human MDA-MB-231 cells at 30 mg/kg/day, po administered for 18 days measured post last dose by immunohistochemical analysis relative to vehicle-treated control", "assay_type": "functional, organism-based", "outline": "(§2)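 SCID mice carrying subcutaneous MDA-MB-231 xenografts received oral dosing once daily for 18 days (vehicle 25% PEG400 plus 5% DMSO in sterile water); at the end, tumors formalin-fixed and paraffin-embedded, 4–8 μm sections immunostained (Ki67, phospho-proteins) or TUNEL/AP-Red labelled, and compared with control.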"}, "[6]": {"test_system": "MDA-MB-231", "test": "Antitumor activity against human MDA-MB-231 cells xenografted in SCID mouse assessed as reduction in number of proliferating cells in tumor at 30 mg/kg/day, po administered for 18 days measured post last dose by Ki67 staining-based assay", "assay_type": "functional, organism-based", "outline": "as §2"}, "[7]": {"test_system": "MDA-MB-231", "test": "Induction of apoptosis in human MDA-MB-231 cells assessed as early apoptotic cells at 0.3 uM after 48 hrs by annexin V-FITC/propidium iodide staining-based flow cytometric analysis (reference value: […])", "assay_type": "functional"}, "[8]": {"test_system": "MDA-MB-231", "test": "Induction of apoptosis in human MDA-MB-231 cells assessed as viable cells at 0.3 uM after 48 hrs by annexin V-FITC/propidium iodide staining-based flow cytometric analysis (reference value: 94.4%)", "assay_type": "functional", "details": "MDA-MB-231, 48 h, read-out: Activity"}, "[9]": {"test_system": "MDA-MB-231", "test": "Induction of apoptosis in human MDA-MB-231 cells assessed as early apoptotic cells at 0.3 uM after 24 hrs by annexin V-FITC/propidium iodide staining-based flow cytometric analysis (reference value: 1.58%)", "assay_type": "functional"}, "[10]": {"test": "Tmax in Sprague-Dawley rat at 10 mg/kg, po by LC/MS analysis", "assay_type": "ADME, organism-based", "parameters": "dose 10 mg/kg, route oral", "details": "in vivo", "outline": "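Male Sprague-Dawley rats fitted with jugular vein catheters and fasted overnight, then given a single 10 mg/kg oral gavage dose; n=5. Serial blood samples were spun at once to plasma and analysed by LC-MS/MS. Noncompartmental parameters were fitted.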"}, "[11]": {"target": "Serine/threonine-protein kinase PAK 1 (Homo sapiens, UniProt Q13153)", "sequence (Q13153 whole entry)": "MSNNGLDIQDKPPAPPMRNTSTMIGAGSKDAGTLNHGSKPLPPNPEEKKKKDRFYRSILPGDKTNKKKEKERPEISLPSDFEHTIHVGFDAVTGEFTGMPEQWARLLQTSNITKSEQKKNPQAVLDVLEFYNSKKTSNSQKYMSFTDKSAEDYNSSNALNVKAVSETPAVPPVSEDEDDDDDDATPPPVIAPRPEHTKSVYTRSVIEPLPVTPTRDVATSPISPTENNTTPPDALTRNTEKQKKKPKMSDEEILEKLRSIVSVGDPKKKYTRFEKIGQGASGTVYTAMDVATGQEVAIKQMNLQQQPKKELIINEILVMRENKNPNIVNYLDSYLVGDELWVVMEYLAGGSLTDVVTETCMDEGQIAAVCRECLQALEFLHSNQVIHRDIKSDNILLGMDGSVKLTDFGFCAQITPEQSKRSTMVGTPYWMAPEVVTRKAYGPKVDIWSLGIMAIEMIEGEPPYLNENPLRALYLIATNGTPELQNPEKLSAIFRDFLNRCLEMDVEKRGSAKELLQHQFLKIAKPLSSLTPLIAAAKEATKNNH", "test": "Inhibition of human PAK1", "outline": "as §1"}, "[12]": {"target": "Cyclin-dependent kinase 2 (Homo sapiens, UniProt P24941)", "test": "Inhibition of human CDK2", "outline": "as §1"}},
  "note": "Activity calls are given as the source filed them. No cut-off for these calls is given here.",
  "data": [
    {"smiles": "CCn1nc(C#Cc2cc(C(=O)Nc3ccc(CN4CCN(C)CC4)c(C(F)(F)F)c3)ccc2C)c2c(N)ncnc21", "values": [
      {"measurement": "Activity", "setting": "[1]", "value": 2.29, "unit": "%"},
      {"measurement": "IC50", "setting": "[2]", "value": "> 10", "unit": "µM"},
      {"measurement": "Activity", "setting": "[3]", "value": "Active"},
      {"measurement": "viability at 0.03 µM", "setting": "[4]", "value": 90.5, "unit": "%"},
      {"measurement": "inhibition", "setting": "[5]", "value": "Active"},
      {"measurement": "Activity", "setting": "[6]", "value": "Active"},
      {"measurement": "Activity", "setting": "[7]", "value": 24.1, "unit": "%"},
      {"measurement": "viability at 0.3 µM", "setting": "[8]", "value": 63.2, "unit": "%"},
      {"measurement": "Activity", "setting": "[9]", "value": 6.51, "unit": "%"},
      {"measurement": "Tmax", "setting": "[10]", "value": 12, "unit": "h"},
      {"measurement": "IC50", "setting": "[11]", "value": "> 10", "unit": "µM"},
      {"measurement": "IC50", "setting": "[12]", "value": "> 10", "unit": "µM"}
    ]}
  ]
}
